Experiment [1] deals with Mus musculus. Description: Anticonvulsant activity against CF1 mouse assessed as protection against PTZ-induced convulsions at 20 mg/kg, ip for 60 mins. Conditions: route intraperitoneal. The format is functional. The method, boiled down:
(§1)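 Male adult CF1 mice (2 months at purchase, housed ≥2 weeks at 22 °C, 12 h light/dark). Drug given i.p. (0.1 mL/10 g); 30 min later PTZ 88 mg/kg s.c. Each mouse then observed singly for 60 min for clonic convulsions lasting >3 s. n = 10 per group. Fisher's exact test against vehicle (saline or 10% propylene glycol).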

In experiment [2] the test system is Mus musculus. As to the kind of experiment: Anticonvulsant activity against CF1 mouse assessed as protection against PTZ-induced convulsions at 0.8 mg/kg, ip for 60 mins. Type of experiment: functional. As to conditions: route intraperitoneal. In short, it runs like this:
as §1

Experiment [3] relates to Mus musculus. As to the kind of experiment: Effect on short term memory of CF1 mouse assessed as reduction in latency during aquisition at 0.15 mg/kg by passive avoidance test. The format is functional.
Experiment [4] deals with Mus musculus. As to the kind of experiment: Effect on long term memory of CF1 mouse assessed as reduction in step down latency at 0.15 mg/kg by passive avoidance test. The format is functional. The method, boiled down: (§2)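 Step-down inhibitory avoidance in male CF1 mice. Training used a 0.3 mA scrambled footshock for 15 s on stepping down. The test session was 24 h later without shock, with a 300 s cutoff. For acquisition effects, drug (MK-801 or diazepam in 10% propylene glycol, i.p.) was given 30 min before training; the post-training group was dosed immediately after training. N = 20, medians (IQR).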

For experiment [5], the system named is Mus musculus. Description: Effect on long term memory of CF1 mouse assessed as reduction in latency during aquisition at 0.15 mg/kg by passive avoidance test. Type of experiment: functional. The method, boiled down: as §2
Experiment [6] concerns Mus musculus. As to the kind of experiment: Effect on short term memory of CF1 mouse assessed as reduction in step down latency at 0.15 mg/kg by passive avoidance test. Type of experiment: functional.
The test system of experiment [7] is Mus musculus. Description: Antidepressant activity in CF1 mouse assessed as decrease in duration of immobility at 0.15 mg/kg during final 4 mins of the 6 mins session by forced swimming test. The format is functional. The method, boiled down:
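Male adult CF1 mice, dosed i.p. Each mouse made to swim for 6 min in a 30 cm diameter cylinder holding 20 cm of water at 25 ± 1 °C. Immobility time was scored over the last 4 min. N = 10 per group, mean ± SEM, ANOVA against saline.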

Experiment [8] deals with Mus musculus. As to the kind of experiment: Anxiolytic activity against CF1 mouse assessed as suppression of oxotremorine-treated tremors at 3 mg/kg. Type of experiment: functional, organism-based. More on the design: dose 3 mg/kg. The method, boiled down: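 Mice received treatment i.p. 30 min before oxotremorine 0.5 mg/kg in saline. Each mouse was then placed alone in a transparent cage immediately after injection and tremor was scored. Data given as median (interquartile range); Kruskal–Wallis then Mann–Whitney U against saline + oxotremorine.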

The subject of experiment [9] is Mus musculus. Description: Anxiolytic activity against CF1 mouse assessed as increase in number of crossings at 0.75 mg/kg after 30 mins in presence of picrotoxin by hole-board assay. More on the design: dose 0.75 mg/kg. Type of experiment: functional, organism-based. In short, it runs like this:
(§3)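 Hole-board with photocell-counted head-dips; the board was marked into 16 squares of 10×10 cm. Male CF1 mice were acclimatised ≥1 h in dim light. Diazepam in 10% propylene glycol was given i.p. 30 min before testing. Picrotoxin 1 mg/kg i.p. was given 30 min before treatment. Head-dips, squares crossed and rearings were recorded over 5 min. N = 8–15, ANOVA then SNK.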

Experiment [10] concerns Mus musculus. As to the kind of experiment: Anxiolytic activity against CF1 mouse assessed as increase in latency to enter in the dark compartment 0.85 mg/kg in presence of picrotoxin for 5 mins. More on the design: dose 0.85 mg/kg. The format is functional, organism-based. In short, it runs like this:
(§4)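 Light/dark box with a small black compartment and a large white one lit at 400 lx. Male CF1 mice were acclimatised for ≥1 h under dim red light. Diazepam in 10% propylene glycol was given i.p. 30 min before testing. Picrotoxin 1 mg/kg i.p. in saline was given 30 min before treatment. Read-outs: latency to first entry and time spent in the light area. N = 8–22, ANOVA then SNK.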

The test system of experiment [11] is Mus musculus. As to the kind of experiment: Effect on locomotory activity in CF1 mouse assessed as change in spontaneous activity at 0.75 and 0.85 mg/kg. The format is functional, organism-based. Details: dose 0.85 mg/kg. The method, boiled down:
(§5)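 Mice were habituated singly for 10 min in photocell activity cages and then dosed i.p. Diazepam was given in 10% propylene glycol. After 30 min, crossings were recorded for 15 min. n = 10–16, ANOVA then SNK.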

The subject of experiment [12] is Mus musculus. Description: Anxiolytic activity against CF1 mouse assessed as increase in time spent in light compartment at 0.85 mg/kg in presence of picrotoxin for 5 mins. Details: dose 0.85 mg/kg. Type of experiment: functional, organism-based. The method, boiled down:
as §4

For experiment [13], the system named is Mus musculus. As to the kind of experiment: Anxiolytic activity against CF1 mouse assessed as increase in time spent in light compartment at 0.85 mg/kg for 5 mins. Type of experiment: functional, organism-based. Details: dose 0.85 mg/kg. The method, boiled down:
as §4

Experiment [14] concerns Mus musculus. As to the kind of experiment: Anxiolytic activity against CF1 mouse assessed as increase in number of head dips at 0.75 mg/kg after 30 mins by hole-board assay. Details: dose 0.75 mg/kg. The format is functional, organism-based. The method, boiled down: as §3
Experiment [15] deals with Mus musculus. As to the kind of experiment: Effect on locomotory activity in CF1 mouse assessed as change in spontaneous activity at 3 to 30 mg/kg. Type of experiment: functional, organism-based. The method, boiled down:
as §5

The subject of experiment [16] is Mus musculus. Description: Anxiolytic activity against CF1 mouse assessed as increase in number of head dips at 0.75 mg/kg after 30 mins in presence of picrotoxin by hole-board assay. Type of experiment: functional, organism-based. More on the design: dose 0.75 mg/kg. In short, it runs like this: as §3
The test system of experiment [17] is Mus musculus. Description: Anxiolytic activity against CF1 mouse assessed as increase in number of crossings at 0.75 mg/kg after 30 mins by hole-board assay. Type of experiment: functional, organism-based. Details: dose 0.75 mg/kg. The method, boiled down:
as §3

Experiment [18] has as its system Mus musculus. Description: Anxiolytic activity against CF1 mouse assessed as increase in number of rearings at 0.75 mg/kg after 30 mins by hole-board assay. The format is functional, organism-based. More on the design: dose 0.75 mg/kg. The method, boiled down: as §3
The subject of experiment [19] is Mus musculus. Description: Anxiolytic activity against CF1 mouse assessed as increase in number of rearings at 0.75 mg/kg after 30 mins in presence of picrotoxin by hole-board assay. Type of experiment: functional, organism-based. Details: dose 0.75 mg/kg. The method, boiled down: as §3
Experiment [20] concerns Mus musculus. Description: Anxiolytic activity against CF1 mouse assessed as increase in latency to enter in the dark compartment 0.85 mg/kg for 5 mins. Type of experiment: functional, organism-based. More on the design: dose 0.85 mg/kg. In short, it runs like this:
as §4

In experiment [21] the test system is Mus musculus. As to the kind of experiment: Antidepressant activity in CF1 mouse assessed as decrease in duration of immobility at 15 mg/kg during final 4 mins of the 6 mins session by forced swimming test. Type of experiment: functional.

Active and inactive are the calls of the source.

As for `CCC1(c2ccccc2)C(=O)NC(=O)NC1=O` [PHENOBARBITAL], the Activity amounted to 0% in experiment [1] and 10% in experiment [2].

Consider `C[C@]12N[C@H](Cc3ccccc31)c1ccccc12` [DIZOCILPINE], for which the Activity came out at 8.4 s in experiment [3]; 6.2 s in [4]; 6 s in experiment [5]; 16.5 s in experiment [6]; 33.36 s in experiment [7].

As for `CN1[C@@H]2C[C@@H](OC(=O)[C@H](CO)c3ccccc3)C[C@H]1[C@@H]1O[C@@H]12`, the outcome in [8] was Active.

On to `CN1C(=O)CN=C(c2ccccc2)c2cc(Cl)ccc21` [DIAZEPAM], for which the result in [9], in experiment [10], in experiment [11], in [12], in [15] and in [16] was inactive. Besides, the result in [19] was inactive. Also, the Activity in experiment [1] amounted to 0%; in experiment [2], 10%. Further, the result in experiment [13], in [14], in experiment [17], in experiment [18] and in [20] was Active.

Regarding `CN(C)CCCN1c2ccccc2CCc2ccccc21` [IMIPRAMINE], in experiment [21], the Activity stood at 46.05 s.

These data come from ChEMBL document CHEMBL1158703, “Psychopharmacological profile of the alkaloid psychollatine as a 5HT2A/C serotonin modulator” (2005).
